Data on four molecules can be found in ChEMBL document CHEMBL1147232, “An anxiolytic-like effect of Ginkgo biloba extract and its constituent, ginkgolide-A, in mice” (J Nat Prod, 2003).

Structures are written as SMILES.

Data set [1] relates to Mus musculus. The data set is described as follows: Anxiolytic-like activity in ddY mouse assessed as number of shuttle per hour at 10 mg/kg, po by discrete shuttle avoidance test. In kind it is functional. In outline: (§1)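 Male ddY mice (7 weeks, 33-36 g), pretrained and reused, showing stable baselines (150-250 shuttles/h, fewer than 10 shocks per session). Single oral dose immediately before a 60-min discrete shuttle avoidance session of 120 trials. Shuttles were full crossings of the chamber. Drug tests ran 3-4 days apart. Vehicle controls; n=10 per group; mean ± SEM; one- or two-way ANOVA with Student-Newman-Keuls.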

The subject of data set [2] is Mus musculus. Put plainly: Anxiolytic-like activity in ddY mouse assessed as number of shocks per hour at 10 mg/kg, po by discrete shuttle avoidance test. In kind it is functional. The essentials: as §1
Data set [3] has as its system Mus musculus. Put plainly: Anxiolytic-like activity in ddY mouse assessed as ambulatory activity at 1 mg/kg, po for 7 days measured 24 hrs after final drug administration assessed per 5 mins by tilting type ambulometer test. It is filed as functional. In outline: (§2)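 Male ddY mice (7 weeks, 33-36 g) dosed orally once daily (0.1 mL/10 g) for the stated number of days. Plus-maze 24 h after final dose, then ambulatory activity counted for 5 min on a tilting ambulometer immediately after. Animals used once; N per group as tabulated; mean ± SEM; ANOVA with Student-Newman-Keuls.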

The subject of data set [4] is Mus musculus. The data set is described as follows: Anxiolytic-like activity in ddY mouse assessed as time spent in open-sided arms at 1 mg/kg, po for 7 days measured 24 hrs after final drug administration by elevated plus-maze test. It is filed as functional. The essentials: (§3)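 Elevated plus-maze with two walled arms (6 × 30 × 10 cm); time (s) in the open-sided arms recorded 24 h after the last of daily oral doses given for the stated number of days. Male ddY mice, 7 weeks, drug-naive, used once. Mean ± SEM; ANOVA with Student-Newman-Keuls.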

Data set [5] relates to Mus musculus. The data set is described as follows: Anxiolytic-like activity in ddY mouse assessed as ambulatory activity at 0.3 mg/kg, po for 7 days measured 24 hrs after final drug administration assessed per 5 mins by tilting type ambulometer test. In kind it is functional.
For data set [6], the system named is Mus musculus. The data set is described as follows: Anxiolytic-like activity in ddY mouse assessed as time spent in open-sided arms at 0.3 mg/kg, po for 7 days measured 24 hrs after final drug administration by elevated plus-maze test. In kind it is functional.
The test system of data set [7] is Mus musculus. Put plainly: Anxiolytic-like activity in ddY mouse assessed as pentobarbital-induced sleep time at 20 mg/kg, po administered 30 mins before pentobarbital challenge. In kind it is functional. In outline: (§4)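 Oral dose to male ddY mice 30 min before pentobarbital-Na 50 mg/kg ip. Sleep time is the interval between loss and recovery of righting reflex (s). Separate drug-naive mice, used once; 10 per group; mean ± SEM; one-way ANOVA with Student-Newman-Keuls.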

The test system of data set [8] is Mus musculus. Put plainly: Anxiolytic-like activity in ddY mouse assessed as number of shocks per hour at 5 mg/kg, po administered 30 mins before test by discrete shuttle avoidance test. It is filed as functional. The essentials:
(§5)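 Well-trained male ddY mice with stable baselines (150-250 shuttles/h, under 10 shocks) had 60-min discrete shuttle avoidance sessions of 120 trials, dosed orally 30 min before. Shuttles and shocks per hour counted. Drug tests at 3-4 day intervals, mice reused; 10 mice per group; mean ± SEM; one-way ANOVA with Student-Newman-Keuls.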

Data set [9] concerns Mus musculus. The data set is described as follows: Anxiolytic-like activity in ddY mouse assessed as ambulatory activity at 1 mg/kg, po for 4 days measured 24 hrs after final drug administration assessed per 5 mins by tilting type ambulometer test. In kind it is functional.
Data set [10] concerns Mus musculus. The data set is described as follows: Anxiolytic-like activity in ddY mouse assessed as time spent in open-sided arms at 1 mg/kg, po for 5 days measured 24 hrs after final drug administration by elevated plus-maze test. In kind it is functional. In outline: as §3
Data set [11] relates to Mus musculus. Put plainly: Anxiolytic-like activity in ddY mouse assessed as ambulatory activity at 1 mg/kg, po for 1 day measured after 1 hr assessed per 5 mins by tilting type ambulometer test. It is filed as functional. The essentials: (§6)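 Ambulatory activity counted for 5 min on a tilting ambulometer immediately after the maze. 10 mice per group; mean ± SEM; one-way ANOVA with Student-Newman-Keuls.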

Data set [12] deals with Mus musculus. The data set is described as follows: Anxiolytic-like activity in ddY mouse assessed as ambulatory activity at 1 mg/kg, po for 2 days measured 24 hrs after final drug administration assessed per 5 mins by tilting type ambulometer test. It is filed as functional. The essentials: as §2
Data set [13] relates to Mus musculus. Put plainly: Toxicity in ddY mouse assessed as induction of excitation at 20 mg/kg, po after 1 to 3 hrs. It is filed as organism-based. Further details: dose 20 mg/kg, route oral. The conditions noted are these: in vivo.
For data set [14], the system named is Mus musculus. The data set is described as follows: Anxiolytic-like activity in ddY mouse assessed as number of shuttle per hour at 1 mg/kg, po administered 30 mins before test by discrete shuttle avoidance test. In kind it is functional. The essentials:
as §5

A short description of data set [15]: Half life in rat. It is filed as ADME, organism-based. The conditions noted are these: in vivo.
Data set [16] concerns Mus musculus. Put plainly: Toxicity in ddY mouse assessed as induction of ataxia at 1 mg/kg, po after 1 to 3 hrs. In kind it is organism-based. Further details: dose 1 mg/kg, route oral. The conditions noted are these: in vivo.
Data set [17] deals with Mus musculus. Put plainly: Toxicity in ddY mouse assessed as induction of muscle relaxation at 1 mg/kg, po after 1 to 3 hrs. It is filed as organism-based. Further details: dose 1 mg/kg, route oral. The conditions noted are these: in vivo.
The subject of data set [18] is Mus musculus. Put plainly: Toxicity in ddY mouse at 1 to 2 mg/kg, po. The conditions noted are these: in vivo. Further details: dose 1-2 mg/kg, route oral. It is filed as organism-based.
The subject of data set [19] is Mus musculus. The data set is described as follows: Anxiolytic-like activity in ddY mouse assessed as pentobarbital-induced sleep time at 5 mg/kg, po administered 30 mins before pentobarbital challenge. In kind it is functional. In outline:
as §4

Data set [20] relates to Mus musculus. The data set is described as follows: Anxiolytic-like activity in ddY mouse assessed as pentobarbital-induced sleep time at 1 mg/kg, po administered 30 mins before pentobarbital challenge. In kind it is functional. The essentials:
as §4

For data set [21], the system named is Mus musculus. Put plainly: Anxiolytic-like activity in ddY mouse assessed as time spent in open-sided arms at 1 mg/kg, po for 3 days measured 24 hrs after final drug administration by elevated plus-maze test. It is filed as functional. In outline: as §3
The test system of data set [22] is Mus musculus. The data set is described as follows: Anxiolytic-like activity in ddY mouse assessed as time spent in open-sided arms at 1 mg/kg, po for 2 days measured 24 hrs after final drug administration by elevated plus-maze test. In kind it is functional. The essentials: as §3
Data set [23] has as its system Mus musculus. The data set is described as follows: Toxicity in ddY mouse assessed as body weight gain after repeated administration. In kind it is organism-based. The conditions noted are these: in vivo.
In data set [24] the test system is Mus musculus. The data set is described as follows: Anxiolytic-like activity in ddY mouse assessed as ambulatory activity at 2 mg/kg, po for 1 day measured after 1 hr assessed per 5 mins by tilting type ambulometer test. It is filed as functional. The essentials:
as §6

Data set [25] has as its system Mus musculus. Put plainly: Anxiolytic-like activity in ddY mouse assessed as number of shocks per hour at 1 mg/kg, po administered 30 mins before test by discrete shuttle avoidance test. In kind it is functional. The essentials:
as §5

The test system of data set [26] is Mus musculus. Put plainly: Anxiolytic-like activity in ddY mouse assessed as pentobarbital-induced sleep time at 10 mg/kg, po administered 30 mins before pentobarbital challenge. It is filed as functional. In outline: as §4
In data set [27] the test system is Mus musculus. The data set is described as follows: Anxiolytic-like activity in ddY mouse assessed as time spent in open-sided arms at 1 mg/kg, po for 4 days measured 24 hrs after final drug administration by elevated plus-maze test. In kind it is functional.
In data set [28] the test system is Mus musculus. The data set is described as follows: Anxiolytic-like activity in ddY mouse assessed as ambulatory activity at 1 mg/kg, po for 5 days measured 24 hrs after final drug administration assessed per 5 mins by tilting type ambulometer test. In kind it is functional. In outline:
as §2

Data set [29] deals with Mus musculus. The data set is described as follows: Toxicity in ddY mouse assessed as induction of sedation at 20 mg/kg, po after 1 to 3 hrs. It is filed as organism-based. Further details: dose 20 mg/kg, route oral. To be noted: in vivo.
Data set [30] concerns Mus musculus. The data set is described as follows: Anxiolytic-like activity in ddY mouse assessed as time spent in open-sided arms at 2 mg/kg, po for 7 days measured 24 hrs after final drug administration by elevated plus-maze test. In kind it is functional. In outline:
as §3

For data set [31], the system named is Mus musculus. The data set is described as follows: Anxiolytic-like activity in ddY mouse assessed as time spent in open-sided arms at 2 mg/kg, po for 1 day measured after 1 hr by elevated plus-maze test. It is filed as functional. The essentials: (§7)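 Elevated plus-maze with two walled arms (6 × 30 × 10 cm) and an 8 × 8 cm central platform; read-out is time (s) in the open-sided arms. 10 mice per group, each used once; mean ± SEM; one-way ANOVA with Student-Newman-Keuls.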

For data set [32], the system named is Mus musculus. Put plainly: Anxiolytic-like activity in ddY mouse assessed as ambulatory activity at 1 mg/kg, po for 3 days measured 24 hrs after final drug administration assessed per 5 mins by tilting type ambulometer test. It is filed as functional. The essentials:
as §2

Data set [33] relates to Mus musculus. Put plainly: Anxiolytic-like activity in ddY mouse assessed as number of shuttle per hour at 5 mg/kg, po administered 30 mins before test by discrete shuttle avoidance test. In kind it is functional. The essentials: as §5
Data set [34] has as its system Mus musculus. Put plainly: Anxiolytic-like activity in ddY mouse assessed as time spent in open-sided arms at 1 mg/kg, po for 1 day measured after 1 hr by elevated plus-maze test. In kind it is functional. The essentials: as §7
The test system of data set [35] is Mus musculus. The data set is described as follows: Anxiolytic-like activity in ddY mouse assessed as pentobarbital-induced sleep time at 0.5 mg/kg, po administered 30 mins before pentobarbital challenge. In kind it is functional. The essentials: as §4
Data set [36] relates to Mus musculus. The data set is described as follows: Anxiolytic-like activity in ddY mouse assessed as ambulatory activity at 2 mg/kg, po for 7 days measured 24 hrs after final drug administration assessed per 5 mins by tilting type ambulometer test. In kind it is functional. The essentials: as §2
Data set [37] deals with Mus musculus. Put plainly: Anxiolytic-like activity in ddY mouse assessed as pentobarbital-induced sleep time at 2 mg/kg, po administered 30 mins before pentobarbital challenge. In kind it is functional. In outline: as §4

For `Cn1c(=O)c2c(ncn2C)n(C)c1=O` [CAFFEINE], the figures for the Activity with Mus musculus [1] and in the data set with Mus musculus [2] were 428.9 and 3.4, respectively.
Regarding `CN1C(=O)CN=C(c2ccccc2)c2cc(Cl)ccc21` [DIAZEPAM], the Activity in the data set with Mus musculus [3] was determined as 43.1; with Mus musculus [4], 24.7 s.
As to `CCOC(=O)c1ncn2c1CN(C)C(=O)c1cc(F)ccc1-2` [FLUMAZENIL], the Activity is given as 31.5 in the data set with Mus musculus [5] and 5.5 s with Mus musculus [6].
The half-life is the time in which the quantity being followed falls by half. Read a high half-life as slow decline. Take `C[C@@H]1C(=O)O[C@H]2C[C@@]34[C@H]5C[C@@H](C(C)(C)C)[C@]36[C@@H](OC(=O)[C@@H]6O)O[C@@]4(C(=O)O5)[C@]21O` [GINKGOLIDE A]: the Activity was 3490 s with Mus musculus [7]; 1.1 in the data set with Mus musculus [8]; 40.1 in the data set with Mus musculus [9]; 17.8 s in the data set with Mus musculus [10]; 39.1 with Mus musculus [11]; 31.6 in the data set with Mus musculus [12]. Moreover, the Activity result was “Non-toxic” in the data set on Mus musculus [13]; 182.8 in the data set with Mus musculus [14]; “Non-toxic” with Mus musculus [16]; “Non-toxic” with Mus musculus [17]; “Non-toxic” in the data set on Mus musculus [18]; 3694 s with Mus musculus [19]. Also, the Activity was 2830 s in the data set with Mus musculus [20]; 35.3 in the data set with Mus musculus [3]; 12.7 s in the data set on Mus musculus [21]; 10.5 s in the data set with Mus musculus [22]; “Non-toxic” with Mus musculus [23]; 35.4 with Mus musculus [24]. Besides, the Activity was 1.6 in the data set on Mus musculus [25]; 3690 s with Mus musculus [26]; 17.8 s in the data set on Mus musculus [27]; 40.1 in the data set on Mus musculus [28]; 18.6 s in the data set on Mus musculus [4]; “Non-toxic” in the data set with Mus musculus [29]. Besides, the Activity is 17.4 s in the data set on Mus musculus [30]; 5.9 s in the data set on Mus musculus [31]; 35.5 in the data set on Mus musculus [32]; 162.9 in the data set on Mus musculus [33]; 7.6 s in the data set with Mus musculus [34]; 3270 s with Mus musculus [35]. In addition, the values for the Activity with Mus musculus [36] and with Mus musculus [37] were 29.5 and 3510 s, respectively. In data set [15], this molecule gave a half-life of 1.5 h.
